Where “and” joins values, the source holds several entries; their conditions need not be identical. Identical values can stand only once.

Assay [1] deals with Mus musculus. The assay can be described thus: Animals without tumor after the test against the ADJ/PC6 Plasmacytoma cells of the BALB/C mouse at a dose of 20 mg/kg after 37 days was determined in vivo. The arrangement: dose 20 mg/kg. In kind it is functional, organism-based.
Assay [2] has as its system Rattus norvegicus. The assay can be described thus: Compound was tested for the increase in life span of L5222 Leukemia implanted rat at dose 20(60) mg/kg. In kind it is functional, organism-based. Summed up:
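BD IX rats, 3–6 months old, half female and half male, six per dose group, given 1 × 10^6 L 5222 cells in 1.0 mL physiological saline intraperitoneally (day 0). Complex dissolved in olive oil at 1 mg/mL; three injections on days 1, 2, 3 or 1, 5, 9. Scored as percent increased life span (ILS).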

The test system of assay [3] is Mus musculus. The assay can be described thus: Number of deaths against the ADJ/PC6 Plasmacytoma cells of the BALB/C mouse at a dose of 20 mg/kg after 38 days was determined in vivo. In kind it is functional, organism-based. The arrangement: dose 20 mg/kg.
In assay [4] the test system is Mus musculus. The assay can be described thus: Number of deaths against the ADJ/PC6 Plasmacytoma cells of the BALB/C mouse at a dose of 15 mg/kg after 38 days was determined in vivo. In kind it is functional, organism-based. The arrangement: dose 15 mg/kg.
For assay [5], the system named is Mus musculus. Put plainly: Animals without tumor after the test against the ADJ/PC6 Plasmacytoma cells of the BALB/C mouse at a dose of 20 mg/kg after 38 days was determined in vivo. The class given is functional, organism-based. The arrangement: dose 20 mg/kg.
Assay [6] deals with Estrogen receptor (Bos taurus) (UniProt Q9XSB5+P49884). Put plainly: In vitro inhibition of 1*10e-9 M [3H]estradiol binding to Estrogen receptor of calf uterine cytosol at 1*10e-5 M. In kind it is protein assay. Summed up:
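Competition of [3H]estradiol binding in calf uterine cytosol (final protein 5 mg/mL); bound and free ligand separated by dextran-coated charcoal; percent inhibition of binding reported.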

Assay [7] concerns Rattus norvegicus. The assay can be described thus: Compound was tested for the survival against L5222 Leukemia implanted rat at dose 20(60) mg/kg. The class given is functional, organism-based. Summed up: (§1)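 BD IX rats (3–6 months old, half female, half male), six per dose group, given 1 × 10^6 L 5222 cells in 1.0 mL physiological saline i.p. on day 0. The complex was in olive oil at a final 1 mg/mL and given i.p. as three injections, on days 1, 2, 3 or days 1, 5, 9. Read-out is median survival day and percent ILS.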

In assay [8] the test system is Mus musculus. Put plainly: Number of deaths against the ADJ/PC6 Plasmacytoma cells of the BALB/C mouse at a dose of 20 mg/kg after 37 days was determined in vivo; Value denoted as dead/test = 2/10. The class given is functional, organism-based. The arrangement: dose 20 mg/kg.
In assay [9] the test system is Mus musculus. Put plainly: Antitumor activity against the ADJ/PC6 Plasmacytoma cells of the BALB/C mouse at a dose of 15 mg/kg after 38 days was determined in vivo; Value denoted as dead/test = 1/10. The arrangement: dose 15 mg/kg. The class given is functional, organism-based. In a few lines:
(§2)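 Female Balb/C mice, 14–18 g, inoculated subcutaneously with 5 × 10^6 ADJ/PC6 cells in 0.1 mL PBS (day 0). Compounds suspended in olive oil, given intraperitoneally as a single dose (day 1) or triple dose (days 1, 2, 3). Groups usually of 10 animals; cisplatin positive control. Test ran about 38 days; activity read as mean tumor volume as percent of untreated control (T/C, %).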

Assay [10] deals with Mus musculus. The assay can be described thus: Animals without tumor after the test against the ADJ/PC6 Plasmacytoma cells of the BALB/C mouse at a dose of 15 mg/kg after 38 days was determined in vivo. In kind it is functional, organism-based. Also on record: dose 15 mg/kg.
Assay [11] relates to Mus musculus. Put plainly: Antitumor activity against the ADJ/PC6 Plasmacytoma cells of the BALB/C mouse at a dose of 20 mg/kg after 37 days was determined in vivo. The arrangement: dose 20 mg/kg. The class given is functional, organism-based. Summed up: as §2
For assay [12], the system named is Mus musculus. The assay can be described thus: Antitumor activity against the ADJ/PC6 Plasmacytoma cells of the BALB/C mouse at a dose of 20 mg/kg after 38 days was determined in vivo; Value denoted as dead/test = 0/10. In kind it is functional, organism-based. The arrangement: dose 20 mg/kg. In a few lines: as §2
Assay [13] has as its system Mus musculus. The assay can be described thus: Animals without tumor after the test against the ADJ/PC6 Plasmacytoma cells of the BALB/C mouse at a dose of 8 mg/kg after 37 days was determined in vivo. The class given is functional, organism-based. The arrangement: dose 8 mg/kg.
Assay [14] concerns ADJ/PC6. The assay can be described thus: In vitro incorporation of the [3H]thymidine into the ADJ/PC6 Plasmacytoma cells. In kind it is functional, cell-based. As to conditions: Mus musculus. Summed up: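 ADJ/PC6 tumor taken from passaged female Balb/C mice, minced and gently dispersed, then suspended in Eagle's MEM with 5% heat-inactivated horse serum, Hepes (5 mg/mL) and 0.1% Pluronic F 68, and filtered through gauze. Cells incubated 3 h at 37 °C with shaking, then pulsed with 1 μCi [methyl-3H]thymidine for 2 h. Ice-cold PBS stop, saline washes, sonication. Triplicates.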

In assay [15] the test system is Rattus norvegicus. The assay can be described thus: Compound was tested for the survival against L5222 Leukemia implanted rat at dose 3.5(10.5) mg/kg. The class given is functional, organism-based. Summed up: as §1
Assay [16] concerns MDA-MB-231. Put plainly: In vitro incorporation of [3H]thymidine into hormone-independent MDA-MB 231 breast cancer cells. The class given is functional, cell-based. Conditions: Homo sapiens. Summed up:
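MDA-MB 231 cells grown in McCoy 5a with 10% newborn calf serum and gentamycin, switched to 5% serum 1 h before the experiment. Compounds added from fresh 1000-fold Me2SO concentrates (final solvent 0.1%). [3H]Thymidine incorporation into TCA-precipitable material measured. Mean of triplicates.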

The test system of assay [17] is Mus musculus. The assay can be described thus: Antitumor activity against the ADJ/PC6 Plasmacytoma cells of the BALB/C mouse at a dose of 8 mg/kg after 37 days was determined in vivo. In kind it is functional, organism-based. Also on record: dose 8 mg/kg. Summed up:
as §2

The test system of assay [18] is Rattus norvegicus. The assay can be described thus: Compound was tested for the survival against L5222 Leukemia implanted rat at dose 3.5(10.5)mg/kg. In kind it is functional, organism-based. Summed up:
as §1

The subject of assay [19] is Mus musculus. Put plainly: Number of deaths against the ADJ/PC6 Plasmacytoma cells of the BALB/C mouse at a dose of 8 mg/kg after 37 days was determined in vivo. The class given is functional, organism-based. The arrangement: dose 8 mg/kg.

As for “(+) R,R-dichloro-[1,2-bis(4-hydroxyphenyl)ethylenediamine]platinum (II)”, the figures for the Activity in assay [1], in assay [5] and in assay [10] were 8, 7 and 7, respectively. In addition, the ILS in [2] turned out to be 175%. In addition, the Deaths in assay [3] came out at 0; in [4] it was 1; in assay [8], 2. Moreover, in assay [6], the inhibition was 11% and 13.7% and 9.7%. In assay [7], this substance had a Median day of survival of 18. In addition, the T/C in assay [9] was determined as 1%; in [11] it was 0%; in assay [12] it was 0%.
Take CISPLATIN: the Activity in [13] is 10. Also, the ID50 in [14] is 9.5 µM; in assay [16], 0.65 µM. In addition, the Median day of survival in assay [15] stood at 17.5; in assay [18] it was 14.5. The substance further displayed a T/C in [17] of 0%. In addition, the Deaths in assay [19] turned out to be 0.

These data come from ChEMBL document CHEMBL1122610, “Dichloro[1,2-bis(4-hydroxyphenyl)ethylenediamine]platinum(II) complexes: an approach to develop compounds with a specific effect on the hormone-dependent mammary carcinoma” (J Med Chem, 1984).
